Results reported in ChEMBL document CHEMBL2062498, “3-Arylcoumarin derivatives manifest anti-proliferative activity through Hsp90 inhibition” (ACS Med Chem Lett, 2012).

Assays:
MCF7 = test: Antiproliferative activity against estrogen receptor-positive in human MCF7 cells; type: functional, cell-based
Procedure, shortened: (§1)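 IC50 values for growth inhibition are reported as means ± standard deviations from at least two separate experiments, each run in triplicate.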

SK-BR-3 = test: Antiproliferative activity against estrogen receptor-negative Her2 overexpressing in human SKBR3 cells; type: functional, cell-based; procedure, shortened: as §1
[1] = target: Heat shock protein HSP 90-beta (Homo sapiens) (UniProt P08238); test: Inhibition of HSP90 in human MCF7 cells assessed as degradation of Akt protein after 24 hrs by Western blot analysis; type: cell-based
Procedure, shortened: (§2)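 MCF-7 breast cancer cells were exposed to a range of test concentrations (μM) for 24 h, then lysed. Lysates were immunoblotted for the Hsp90-dependent clients Raf-1 and Akt, and also for Hsp90 itself. Actin served as the non-Hsp90-dependent reference protein.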

[2] = target: Heat shock protein HSP 90-beta (Homo sapiens) (UniProt P08238); test: Inhibition of HSP90 in human MCF7 cells assessed as degradation of Raf1 protein after 24 hrs by Western blot analysis; type: cell-based; procedure, shortened: as §2

Chain of Heat shock protein HSP 90-beta (Homo sapiens) (P08238 whole entry): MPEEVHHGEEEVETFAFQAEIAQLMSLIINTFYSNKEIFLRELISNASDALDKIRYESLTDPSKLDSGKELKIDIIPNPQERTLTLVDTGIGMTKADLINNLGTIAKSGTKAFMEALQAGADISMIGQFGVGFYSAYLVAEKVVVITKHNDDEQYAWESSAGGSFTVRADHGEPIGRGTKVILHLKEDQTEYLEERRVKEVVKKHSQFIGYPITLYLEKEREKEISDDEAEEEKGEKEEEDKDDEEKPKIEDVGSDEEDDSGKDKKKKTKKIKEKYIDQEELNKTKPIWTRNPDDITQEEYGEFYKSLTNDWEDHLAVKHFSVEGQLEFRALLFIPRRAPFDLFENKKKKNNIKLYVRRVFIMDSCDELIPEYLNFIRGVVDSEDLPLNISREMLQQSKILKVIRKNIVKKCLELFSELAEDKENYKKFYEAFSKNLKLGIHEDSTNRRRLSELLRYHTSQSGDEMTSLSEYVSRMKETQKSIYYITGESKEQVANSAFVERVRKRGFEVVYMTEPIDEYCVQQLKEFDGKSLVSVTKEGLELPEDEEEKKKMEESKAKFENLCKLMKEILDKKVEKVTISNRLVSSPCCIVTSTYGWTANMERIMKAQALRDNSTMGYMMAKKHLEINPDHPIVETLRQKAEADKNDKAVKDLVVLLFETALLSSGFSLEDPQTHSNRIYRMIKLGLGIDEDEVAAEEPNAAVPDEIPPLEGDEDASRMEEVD

SMILES	IC50 (MCF7) [µM]	IC50 (SK-BR-3) [µM]	inhibition [1]	inhibition [2]
Cc1c(OC2CCN(C)CC2)ccc2cc(-c3ccc(F)cc3)c(=O)oc12	3.83	7.38	–	–
CN1CCC(Oc2ccc3cc(-c4ccccc4-c4ccccc4)c(=O)oc3c2)CC1	15.6	15.6	–	–
CN1CCC(Oc2ccc3cc(-c4ccc(OC(F)(F)F)cc4)c(=O)oc3c2)CC1	4.12	5.78	–	–
CN1CCC(Oc2ccc3cc(-c4cccc(C(F)(F)F)c4)c(=O)oc3c2)CC1	4.64	9.21	–	–
COc1ccc(-c2cc3ccc(OC4CCN(C)CC4)cc3oc2=O)cc1	16.9	29.9	–	–
CN1CCC(Oc2ccc3cc(-c4ccc5c(c4)OCO5)c(=O)oc3c2)CC1	8.79	14.8	–	–
Cc1c(OC2CCN(C)CC2)ccc2cc(-c3ccc(Cl)cc3)c(=O)oc12	1.24	4.94	–	–
CN1CCC(Oc2ccc3cc(-c4ccc(-c5ccccc5)cc4)c(=O)oc3c2)CC1	3.08	3.33	–	–
CN1CCC(Oc2ccc3cc(-c4ccc(C(C)(C)C)cc4)c(=O)oc3c2)CC1	2.36	4.42	–	–
CN1CCC(Oc2ccc3cc(-c4ccc(Oc5ccccc5)cc4)c(=O)oc3c2)CC1	1.45	4.43	–	–
COc1ccc(-c2cc3ccc(OC4CCN(C)CC4)c(C)c3oc2=O)cc1	1.97	5.52	–	–
Cc1c(OC2CCN(C)CC2)ccc2cc(-c3ccc(OC(F)(F)F)cc3)c(=O)oc12	1.65	4.51	–	–
Cc1c(OC2CCN(C)CC2)ccc2cc(-c3ccccc3)c(=O)oc12	7.72	14.3	–	–
Cc1c(OC2CCN(C)CC2)ccc2cc(-c3ccc4c(c3)OCO4)c(=O)oc12	3.71	5.21	–	–

Other lines, results leading:

IC50 (MCF7) [µM]	IC50 (SK-BR-3) [µM]	inhibition [1]	inhibition [2]	SMILES
10.5	43.9	–	–	CN1CCC(Oc2ccc3cc(-c4ccc(F)cc4)c(=O)oc3c2)CC1
3.89	8.24	–	–	CN1CCC(Oc2ccc3cc(-c4ccc(Cl)cc4)c(=O)oc3c2)CC1
5.79	9.46	–	–	CN1CCC(Oc2ccc3cc(-c4cccc(Cl)c4)c(=O)oc3c2)CC1
8.42	10.6	–	–	CN1CCC(Oc2ccc3cc(-c4cccc(C#N)c4)c(=O)oc3c2)CC1
8.6	11.2	–	–	Cc1ccc(-c2cc3ccc(OC4CCN(C)CC4)cc3oc2=O)cc1
0.81	0.98	Dose-dependent effect	Dose-dependent effect	CN1CCC(Oc2ccc3cc(-c4cc5ccccc5s4)c(=O)oc3c2)CC1
29	38.4	–	–	CN1CCC(Oc2ccc3cc(-c4ccccc4)c(=O)oc3c2)CC1
10.6	25.4	–	–	CN1CCC(Oc2ccc3cc(-c4ccccc4Cl)c(=O)oc3c2)CC1
4.93	5.84	–	–	CN1CCC(Oc2ccc3cc(-c4cc5ccccc5o4)c(=O)oc3c2)CC1
7.67	24.9	–	–	CN1CCC(Oc2ccc3cc(-c4cccc(F)c4)c(=O)oc3c2)CC1
